pEC50, pIC50: −log10 of the molar value. Converted amounts (≈) assume the structure as drawn.
Experiments:
Huh-7 = assay: Cytotoxicity against human HuH7 cells at 50 uM after 2 days by Cell Titer Glo assay; assay type: cell-based; details: huh-7, 48 h
Summary of the method: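 Huh7 cells were exposed to compound at 50 μM for 2 days and scored for cellular toxicity.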

[1] = Plasma protein binding in CD rat at 5 uM after 4 hrs by rapid equilibrium dialysis method; assay type: ADME, cell-free; details: read-out: PPB (converted)
[2] = Plasma protein binding in human at 5 uM after 4 hrs by rapid equilibrium dialysis method; assay type: ADME, cell-free; details: read-out: PPB (converted)
Hepatitis C virus [3] = assay: Antiviral activity against Hepatitis C virus genotype 1a infected in human HuH7 cells after 48 hrs by luciferase reporter gene assay; assay type: functional, organism-based, Hepacivirus hominis; details: subtype 1a, Huh-7, 48 h
[4] = Plasma protein binding in cynomolgus monkey at 5 uM after 4 hrs by rapid equilibrium dialysis method; assay type: ADME, cell-free, Macaca fascicularis; details: read-out: PPB (converted)
Hepatitis C virus [5] = assay: Antiviral activity against Hepatitis C virus genotype 1b infected in human HuH7 cells after 48 hrs by luciferase reporter gene assay; assay type: functional, organism-based, Hepacivirus hominis; details: Huh-7, 48 h
[6] = AUC (0 to 24 hrs) in CD rat at 300 mg/kg, po by LC/MS/MS analysis; assay type: ADME, organism-based; set-up: time < 24 hr, dose 300 mg/kg, route oral; details: plasma
Summary of the method: (§1)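 CD rats were given a single oral dose of 300 mg/kg of parent suspension or of prodrug. Plasma was assayed for the parent drug and for uncleaved prodrug.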

[7] = Lipophilicity, log D of the compound by chromatographic analysis; assay type: physicochemical
Summary of the method: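 Lipophilicity was measured chromatographically and reported as ChromLogD; ≥6 replicates.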

[8] = Aqueous solubility in fasted state simulated intestinal fluid at pH 6.5 by LC/UV analysis; assay type: physicochemical
[9] = Plasma protein binding in beagle dog at 5 uM after 4 hrs by rapid equilibrium dialysis method; assay type: ADME, cell-free, Canis lupus familiaris; details: read-out: PPB (converted)
Rattus norvegicus [10] = organism: Rattus norvegicus; assay: Cardiovascular toxicity in rat after 7 days; assay type: organism-based; details: in vivo, 168 h
Hepatitis C virus [11] = assay: Antiviral activity against Hepatitis C virus genotype 1b expressing NS4B V105M mutant infected in human HuH7 cells after 48 hrs by luciferase reporter gene assay; assay type: functional, organism-based, Hepacivirus hominis; details: Huh-7, 48 h
Hepatitis C virus [12] = assay: Antiviral activity against Hepatitis C virus genotype 1a; assay type: functional, Hepacivirus hominis; details: subtype 1a
[13] = Displacement of [3H]-3-(1-(3-chloro-6-isopropyl-8-(trifluoromethyl)imidazo[1,2-a]pyridine-2-carbonyl)piperidin-4-yl)oxazolidin-2-one from HCV genotype 1b C-terminal His-tagged NS4B (1 to 261 aa) expressed in baculovirus infected SF9 cells after overnight incubation; set-up: species or system Hepatitis C virus subtype 1b
Hepatitis C virus [14] = assay: Antiviral activity against wild-type Hepatitis C virus genotype 1a infected in PXB mouse assessed as log reduction in viral mRNA titer at 10 to 30 mg/kg, po bid every 12 hrs for 7 days measured after 12 hrs relative to control; assay type: functional, Hepacivirus hominis, subtype 1a; details: dose mg/kg 10-30
Summary of the method: (§2)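 PXB mice infected with wild-type HCV genotype 1a virus were dosed orally b.i.d. 5−8 weeks after infection with the phosphate prodrug of the lead (10 or 30 mg/kg) for 7 days, n = 4/group. A non-nucleoside NS5B inhibitor at 100 mg/kg b.i.d. served as positive control. Read-out was HCV viral RNA titer (viral load) over the course of treatment.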

[15] = Toxicity in po dosed PXB mouse assessed as induction of metabolism administered bid every 12 hrs for 7 days; assay type: organism-based; details: in vivo
Summary of the method: (§3)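 Repeat-dose tolerability study in uninfected PXB mice, run before HCV infection. The test agent was given orally as a phosphate prodrug at 10 and 30 mg/kg b.i.d. for 7 days. Plasma exposure of the parent drug was followed over the course, and liver tissue was taken 12 h after dosing on day 7.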

Liver = assay: Drug uptake in PXB mouse liver assessed as 4-(3-chloro-6-cyclopropyl-8-(trifluoromethyl)imidazo[1,2-a]pyridine-2-carbonyl)-1-((trans)-4-hydroxycyclohexyl)piperazin-2-one level at 10 to 30 mg/kg, po bid every 12 hrs for 7 days measured 12 hrs post last dose; assay type: ADME, organism-based; set-up: dose 10-30 mg/kg, route oral; details: in vivo
Summary of the method: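 Uninfected PXB mice were given the prodrug orally at 10 or 30 mg/kg b.i.d. for 7 days. Liver tissue was taken 12 h after the day-7 dose and the level of parent drug in liver was measured relative to plasma.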

Mus musculus [16] = assay: AUC (0 to 12 hrs) in PXB mouse assessed as 4-(3-chloro-6-cyclopropyl-8-(trifluoromethyl)imidazo[1,2-a]pyridine-2-carbonyl)-1-((trans)-4-hydroxycyclohexyl)piperazin-2-one level at 30 mg/kg, po; assay type: ADME, organism-based, Plasma; set-up: time < 12 hr, dose 30 mg/kg, route oral; details: in vivo
Summary of the method: (§4)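 Single oral dose of the phosphate prodrug at 10 or 30 mg/kg to uninfected PXB mice (n = 3/group). Plasma levels of the parent drug were followed over 12 h, and AUC0−12h was calculated for the parent.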

Mus musculus [17] = assay: AUC (0 to 12 hrs) in PXB mouse assessed as 4-(3-chloro-6-cyclopropyl-8-(trifluoromethyl)imidazo[1,2-a]pyridine-2-carbonyl)-1-((trans)-4-hydroxycyclohexyl)piperazin-2-one level at 10 mg/kg, po; assay type: ADME, organism-based, Plasma; set-up: time < 12 hr, dose 10 mg/kg, route oral; details: in vivo; summary of the method: as §4
Rattus norvegicus [18] = assay: Prodrug conversion in CD rat assessed as 4-(3-chloro-6-cyclopropyl-8-(trifluoromethyl)imidazo[1,2-a]pyridine-2-carbonyl)-1-((trans)-4-hydroxycyclohexyl)piperazin-2-one level at 300 mg/kg, po; assay type: ADME, organism-based; set-up: dose 300 mg/kg, route oral; details: in vivo; summary of the method: as §1
Hepatitis C virus [19] = assay: Antiviral activity against wild-type Hepatitis C virus genotype 1a infected in PXB mouse assessed as log reduction in viral mRNA titer at 10 to 30 mg/kg, po bid every 12 hrs for 7 days measured on day 4 relative to control; assay type: functional, Hepacivirus hominis, subtype 1a; details: dose mg/kg 10-30; summary of the method: as §2
[20] = Toxicity in po dosed PXB mouse assessed as compound accumulation administered bid every 12 hrs for 7 days; assay type: organism-based; details: in vivo; summary of the method: as §3
Hepatitis C virus [21] = assay: Antiviral activity against wild-type Hepatitis C virus genotype 1a infected in po dosed PXB mouse assessed as log reduction in viral mRNA titer administered bid every 12 hrs for 7 days measured on day 7 relative to control; assay type: functional, organism-based; details: Hepacivirus hominis; subtype 1a
Summary of the method: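 PXB mice were infected with HCV genotype 1a wild-type virus and treated 5−8 weeks later (n = 4/group). Oral dosing b.i.d. for 7 days: prodrug at 10 or 30 mg/kg, or positive control at 100 mg/kg. Serum HCV RNA titers (viral load) were followed over the course of dosing.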

O=C(c1nc2c(C(F)(F)F)cc(C3CC3)cn2c1Cl)N1CCN([C@H]2CC[C@H](O)CC2)C(=O)C1
Activity (Huh-7): Non-toxic | fraction unbound at 4 h, 5 µM [1]: 0.2 | fraction unbound at 4 h, 5 µM [2]: 0.17 | pEC50 (Hepatitis C virus [3]): 9.00 | fraction unbound at 4 h, 5 µM [4]: 0.23 | pEC50 (Hepatitis C virus [5]): 8.15 | AUC(0-t) at 24 h [6]: 11300 ng·h/mL | chromatographic logD [7]: 3.5 | solubility [8]: 11 µg/mL (≈ 22.7 µM) | fraction unbound at 4 h, 5 µM [9]: 0.34 | Activity (Rattus norvegicus [10]): Toxic | pEC50 (Hepatitis C virus [11]): 6.14 | EC90 (Hepatitis C virus [12]): 0.029 µM | pIC50 [13]: 7.28

O=C(c1nc2c(C(F)(F)F)cc(C3CC3)cn2c1Cl)N1CCN([C@H]2CC[C@H](OP(=O)(O)O)CC2)C(=O)C1
FC (Hepatitis C virus [14]): 1 | MTD at 7 days [15]: 30 mg/kg | Drug uptake (Liver): Active | AUC (Mus musculus [16]): 66000 ng·h/mL | AUC (Mus musculus [17]): 15000 ng·h/mL | Stability (Rattus norvegicus [18]): Unstable | FC (Hepatitis C virus [19]): 4 | solubility [8]: > 1000 µg/mL | MTD at 7 days [20]: 10 mg/kg | Activity (Hepatitis C virus [21]): Dose-dependent effect

Reference: ChEMBL document CHEMBL3124867, “Hepatitis C replication inhibitors that target the viral NS4B protein” (J Med Chem, 2014)
